This is an account of results in ChEMBL document CHEMBL1156574, “Synthesis and biological properties of benzothiazole, benzoxazole, and chromen-4-one analogues of the potent antitumor agent 2-(3,4-dimethoxyphenyl)-5-fluorobenzothiazole (PMX 610, NSC 721648)” (J Med Chem, 2008).

Activity calls are given as the source filed them. The rule behind the calls is not given here.

Assay [1] relates to MCF7. As to the kind of experiment: Antiproliferative activity against estrogen receptor positive human MCF7 cells after 72 hrs by MTT assay. The assay is classed as functional. The following applies: MCF7, 72 h. In a few lines: (§1)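 Growth inhibition was tested in triplicate in breast lines MCF-7 (ER +ve) and MDA 468 (ER −ve). Values are means of three independent experiments, reported as GI50.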
A general note: Formazan colour is commonly taken as a measure of viable cells.

Assay [2] can be described thus: Antiproliferative activity against estrogen receptor deficient human MDA468 cells after 72 hrs by MTT assay. It is filed as functional. The following applies: MDA-MB-468, 72 h. The procedure, abridged:
as §1

Assay [3] in a line: Cell cycle arrest in estrogen receptor deficient human MDA468 cells assessed as accumulation at G2/M phase at 0.1 uM after 48 hrs by flow cytometry. The assay is classed as functional, cell-based. The following applies: MDA-MB-468. In a few lines: (§2)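 MDA 468 breast cells were left untreated or exposed for 24–72 h. Cellular DNA content was measured by flow cytometry, with 10 000 events per sample. Percentages in pre-G1, G1, S and G2/M were taken from the DNA histograms and compared with the nontreated control. Independent analyses were run ≥3 times.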
(A flow cytometer gives signals particle by particle.)

Assay [4] is described as follows: Cell cycle arrest in estrogen receptor deficient human MDA468 cells assessed as accumulation at G2/M phase at 0.1 uM after 72 hrs by flow cytometry. The following applies: MDA-MB-468. The assay is classed as functional, cell-based. In a few lines: as §2
Assay [5] deals with T1, Aryl hydrocarbon receptor (Rattus norvegicus, UniProt P41738).
T1 sequence (P41738 whole entry): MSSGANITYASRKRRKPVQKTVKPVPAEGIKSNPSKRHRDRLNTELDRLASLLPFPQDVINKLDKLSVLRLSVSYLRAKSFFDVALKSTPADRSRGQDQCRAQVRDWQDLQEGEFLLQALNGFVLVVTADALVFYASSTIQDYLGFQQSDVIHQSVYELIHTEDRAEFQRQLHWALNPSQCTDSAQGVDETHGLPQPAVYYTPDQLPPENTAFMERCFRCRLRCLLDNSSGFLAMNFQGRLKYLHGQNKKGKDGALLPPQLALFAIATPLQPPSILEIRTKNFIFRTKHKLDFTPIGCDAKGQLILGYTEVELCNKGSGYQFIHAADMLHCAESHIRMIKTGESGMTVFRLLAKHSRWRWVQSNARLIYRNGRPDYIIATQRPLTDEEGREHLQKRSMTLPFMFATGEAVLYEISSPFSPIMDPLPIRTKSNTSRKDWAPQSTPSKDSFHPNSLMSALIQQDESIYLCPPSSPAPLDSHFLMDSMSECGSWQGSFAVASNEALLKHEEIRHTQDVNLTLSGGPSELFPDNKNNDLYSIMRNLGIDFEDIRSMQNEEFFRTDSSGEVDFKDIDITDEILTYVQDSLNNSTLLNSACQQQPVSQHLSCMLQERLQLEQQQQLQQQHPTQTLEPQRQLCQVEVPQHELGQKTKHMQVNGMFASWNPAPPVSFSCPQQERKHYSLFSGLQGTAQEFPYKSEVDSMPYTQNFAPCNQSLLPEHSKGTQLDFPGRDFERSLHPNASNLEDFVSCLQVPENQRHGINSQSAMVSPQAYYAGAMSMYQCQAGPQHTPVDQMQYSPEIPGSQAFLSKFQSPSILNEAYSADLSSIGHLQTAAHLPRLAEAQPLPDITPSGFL
The assay can be described thus: Displacement of [3H]tetrachlorodibenzo-p-dioxin from aryl hydrocarbon receptor in CRL:WI rat liver cytosol. In a few lines: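 Aryl hydrocarbon receptor binding was measured in CRL:WI rat liver cytosol by displacement of [3H]tetrachlorodibenzo-p-dioxin. IC50 was determined, and Ki was also reported.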

The nature of assay [6]: Cell cycle arrest in estrogen receptor deficient human MDA468 cells assessed as accumulation at G2/M phase at 0.1 uM after 24 hrs by flow cytometry. The following applies: MDA-MB-468. The assay is classed as functional, cell-based. In a few lines: as §2
Assay [7] can be described thus: Antiproliferative activity against estrogen receptor deficient human MDA468 cells after 72 hrs by MTT assay in presence of aryl hydrocarbon receptor antagonist alpha-naphthoflavone. The assay is classed as functional. The following applies: MDA-MB-468, 72 h.
The subject of assay [8] is MCF7. As to the kind of experiment: Antiproliferative activity against human estrogen receptor positive MCF7 cells after 72 hrs by MTT assay in presence of aryl hydrocarbon receptor antagonist alpha-naphthoflavone. The assay is classed as functional. The following applies: MCF7, 72 h.
A short description of assay [9]: Cell cycle arrest in estrogen receptor deficient human MDA468 cells assessed as accumulation at S phase at 1 uM after 24 hrs by flow cytometry. The assay is classed as functional, cell-based. The following applies: MDA-MB-468. In a few lines:
as §2

Assay [10] is described as follows: Cell cycle arrest in estrogen receptor deficient human MDA468 cells assessed as accumulation at G2/M phase at 1 uM after 24 hrs by flow cytometry. The following applies: MDA-MB-468. The assay is classed as functional, cell-based. In a few lines: as §2
Assay [11] concerns MDA-MB-468. The assay can be described thus: Induction of apoptosis in estrogen receptor deficient human MDA468 cells assessed as accumulation at preG1 phase at 1 uM after 24 hrs by flow cytometry. It is filed as functional, cell-based. In a few lines:
as §2

In general, GI50 refers to the concentration at which growth is held to half of that of the control. For `COc1cc(-c2nc3cc(F)ccc3o2)cc(OC)c1OC`, the concentration for 50% growth inhibition (GI50) came out at 16 µM in assay [1] and 2.58 µM in assay [2].
Turning to `Oc1ccc(-c2nc3cc(F)ccc3s2)cc1`, the GI50 in assay [1] is 0.4 µM; in [2], 0.21 µM.
For `Oc1cccc(-c2nc3cc(F)ccc3s2)c1`, in that order: 0.57 µM and 0.2 µM.
`COc1ccccc1-c1nc2cc(F)ccc2o1`: the 50% growth inhibitory concentration (GI50) in assay [1] stood at 0.36 µM; in assay [2] it was 0.27 µM.
For `COc1cc(-c2nc3ccc(F)cc3o2)cc(OC)c1OC` the same measures were 1.09 µM and 0.037 µM.
For the compound `COc1ccc(-c2nc3ccc(F)cc3o2)c(OC)c1`, the GI50 stood at 69.9 µM in [1] and 3.29 µM in [2].
For the compound `CCc1ccc2nc(-c3ccc(O)cc3)sc2c1`, the GI50 in assay [1] and in assay [2] was > 100 µM throughout.
On to `Oc1ccc(-c2nc3ccc(Br)cc3s2)cc1`, for which the results for the GI50 in assay [1] and in [2] were 4.16 µM and 0.28 µM, respectively.
The IC50 is the midpoint of a concentration-inhibition curve. A higher IC50 goes with weaker potency. A word on the Ki: it is a dissociation constant, usually derived from enzyme kinetics or from competition with a known ligand. Higher therefore signals lower affinity. Regarding `COc1ccc(-c2nc3cc(F)ccc3s2)cc1OC`, the result in assay [3], in [4] and in [6] was Active. The 50% growth inhibitory concentration (GI50) in [1] is < 0.0001 µM; in [2], < 0.0001 µM; in assay [7], 0.27 µM; in assay [8], 0.514 µM. Besides, the concentration for half-maximal inhibition (IC50) in assay [5] is 0.025 µM. This compound also registered a Ki in assay [5] of 0.0068 µM.
Regarding `Fc1ccc2oc(-c3ccc4c(c3)OCO4)nc2c1`, the values for the GI50 in assay [1] and in assay [2] were 61.4 µM and 14.5 µM, respectively.
For `COc1ccc(-c2nc3ccc(F)cc3o2)cc1OC`, in that order: 3.53 µM and 0.017 µM.
For `Oc1ccc(-c2nc3ccc(F)cc3s2)cc1` the same measures were 54 µM and 0.5 µM.
For the compound `COc1ccc(-c2cc(=O)c3cc(F)ccc3o2)cc1OC`, the results for the GI50 in assay [1] and in assay [2] were 83.4 µM and 20.6 µM, respectively.
Consider `COc1ccc(-c2nc3cc(F)ccc3[nH]2)cc1OC`, for which the figures for the GI50 in assay [1] and in [2] were 85.7 µM and 94.4 µM, respectively. The result in assay [9] and in assay [6] was inactive.
`COc1cc(OC)cc(-c2nc3cc(F)ccc3o2)c1`: the GI50 in [1] was 45.4 µM; in assay [2], 0.79 µM.
For `COc1ccc(-c2cc(=O)c3ccc(F)cc3o2)cc1OC`, in that order: 27.9 µM and 0.45 µM.
For the compound `COc1cccc(-c2nc3ccc(F)cc3o2)c1`, the GI50 in assay [1] is 35.1 µM; in [2], 2.02 µM.
For `Oc1ccc(-c2nc3cc(C(F)(F)F)ccc3s2)cc1`, in that order: 13.8 µM and 0.1 µM.
`COc1cccc(-c2nc3cc(F)ccc3o2)c1`: the GI50 in [1] was 39.5 µM; in assay [2], 0.87 µM.
Consider `Oc1ccc(-c2nc3ccc(Cl)cc3s2)cc1`, for which the GI50 is 26.5 µM in [1] and 0.28 µM in [2].
Regarding `COc1ccc(-c2nc3cc(F)ccc3o2)cc1OC`, the concentration for 50% growth inhibition (GI50) in assay [1] is 0.83 µM; in assay [2] it was 0.33 µM. Besides, the result in assay [10], in [9] and in [11] was Active. In assay [6], the result was inactive.
As for `COc1cc(OC)cc(-c2nc3ccc(F)cc3o2)c1`, the results for the concentration for 50% growth inhibition (GI50) in assay [1] and in [2] were 3.72 µM and 0.46 µM, respectively.
For `COc1ccccc1-c1nc2ccc(F)cc2o1` the same measures were 0.82 µM and 1.19 µM.
For `COc1ccc2nc(-c3ccc(O)cc3)sc2c1`, the figures for the 50% growth inhibitory concentration (GI50) in assay [1] and in assay [2] were 45.8 µM and 9.67 µM, respectively.
For `COc1ccc(-c2nc3cc(F)ccc3o2)cc1` the same measures were 22.7 µM and 0.76 µM.
For `CS(=O)(=O)c1ccc2nc(-c3ccc(O)cc3)sc2c1` the same measures were 62.3 µM and 42.2 µM.
For `COc1ccc(-c2nc3ccc(F)cc3o2)cc1`, in that order: 41 µM and 9.55 µM.
With `CCOc1ccc2nc(-c3ccc(O)cc3)sc2c1`, the GI50 in assay [1] and in assay [2] was > 100 µM in each case.
Regarding `COc1cccc(OC)c1-c1nc2ccc(F)cc2o1`, the figures for the 50% growth inhibitory concentration (GI50) in [1] and in assay [2] were 90.7 µM and 98.6 µM, respectively.
For `Fc1ccc2nc(-c3ccc4c(c3)OCO4)oc2c1`, in that order: 19.2 µM and 6.77 µM.
For `COc1cccc(OC)c1-c1nc2cc(F)ccc2o1`, in that order: 58.1 µM and 22 µM.
For `COc1ccc(-c2nc3cc(F)ccc3o2)c(OC)c1` the same measures were 2.16 µM and 0.54 µM.
